Assay results: ChEMBL document CHEMBL5357049, “Discovery of new dibenzodiazepine derivatives as antibacterials against intracellular bacteria” (RSC Med Chem, 2024)
Calls of active or inactive are those of the source. The rule behind the calls is not given here.

Key:
Salmonella typhimurium [1] = experiment: Antibacterial activity against Salmonella typhimurium ATCC14028 infected in mouse RAW264.7 cells assessed as reduction in intracellular bacterial growth incubated for 24 hrs in presence of gentamicin by CMFDA and DAPI staining based high-content screening method; format: functional, organism-based, Salmonella enterica subsp. enterica serovar Typhimurium; settings: Salmonella enterica, ATCC14028, RAW264.7, 24 h
Outline: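 RAW264.7 seeded at 10^4 cells/well for 20 h, then infected at MOI 50 with RFP-expressing ATCC14028 (subcultured 2 h, OD600 0.6 ≈ 1.5×10^8 CFU/mL). After 1 h infection: 100 µg/mL gentamicin 1 h, then compound with 20 µg/mL gentamicin for 24 h. Stained with 2.5 µM CMFDA, fixed in 3.7% formaldehyde, DAPI nuclei; nuclei and intracellular bacteria counted by imaging, 10× objective.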

[2] = Selectivity ratio of CC50 for cytotoxicity against mouse RAW264.7 cells to EC50 for antibacterial activity against Salmonella typhimurium ATCC14028 infected in mouse RAW264.7 cells; format: toxicity, cell-based; settings: read-out: Ratio CC50/EC50
[3] = Cytotoxicity against mouse RAW264.7 cells assessed as reduction in cell viability incubated for 24 hrs by MTT assay; format: toxicity, cell-based
Outline: (§1)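 Cells seeded at 10^5 cells/mL, grown 20 h at 37°C, 5% CO2, then exposed to compound for 24 h. Medium replaced with 0.5 mg/mL MTT for 1 h, formazan dissolved in DMSO, absorbance read at 570 nm; CC50 calculated. HT-29 and HCT-116 kept in McCoy's 5A with 10% FBS, THP-1 in RPMI 1640 with 10% FBS, others in DMEM with 10% FBS.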

Salmonella typhimurium [4] = experiment: Antibacterial activity against Salmonella typhimurium ATCC14028 infected in monocytic human THP-1 cells assessed as reduction in intracellular bacterial growth incubated for 24 hrs in presence of gentamicin by CFU assay; format: functional, organism-based, Salmonella enterica subsp. enterica serovar Typhimurium; settings: Salmonella enterica, ATCC14028, THP-1, 24 h
Outline: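 Undifferentiated THP-1 cells in RPMI 1640 + 10% FBS. Cells were infected 1 h with LB-grown bacteria at OD600 0.6, given 100 µg/mL gentamicin for 1 h, then compound for 24 h with 20 µg/mL gentamicin.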

[5] = Cytotoxicity against human Intestine 407 cells assessed as reduction in cell viability incubated for 24 hrs in presence of gentamicin by MTT assay; format: functional; outline: as §1
Salmonella typhimurium [6] = experiment: Antibacterial activity against Salmonella typhimurium CGC18 infected in mouse RAW264.7 cells assessed as reduction in intracellular bacterial growth incubated for 24 hrs in presence of gentamicin by CFU assay; settings: Salmonella enterica, CGC18, RAW264.7, 24 h
[7] = biological target: D(2) dopamine receptor (Homo sapiens) (UniProt P14416); experiment: Displacement of [3H]-labelled spiperone human recombinant D2 receptor expressed in CHO cells at 0.1 to 1 uM incubated for 2 hrs; format: cell-based; settings: dose 0.1-1 µM
Sequence of D(2) dopamine receptor (Homo sapiens) (P14416 whole entry): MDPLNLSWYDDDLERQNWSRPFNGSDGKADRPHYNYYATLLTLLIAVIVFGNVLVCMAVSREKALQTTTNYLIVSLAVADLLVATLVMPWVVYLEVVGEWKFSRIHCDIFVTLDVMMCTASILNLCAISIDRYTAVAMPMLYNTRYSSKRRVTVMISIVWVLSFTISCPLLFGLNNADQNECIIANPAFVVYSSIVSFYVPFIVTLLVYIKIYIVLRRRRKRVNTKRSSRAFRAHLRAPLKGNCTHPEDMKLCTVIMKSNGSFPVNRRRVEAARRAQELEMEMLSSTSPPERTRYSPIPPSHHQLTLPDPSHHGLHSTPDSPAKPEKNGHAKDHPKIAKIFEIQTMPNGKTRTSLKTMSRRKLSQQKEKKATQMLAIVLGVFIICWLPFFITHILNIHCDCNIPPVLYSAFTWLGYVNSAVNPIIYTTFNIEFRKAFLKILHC
Outline: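 Contract radioligand binding: 20 µg human recombinant D2R from CHO cells incubated with [3H]spiperone, then compound added; pH 7.4 Tris-HCl, 2 h at 25°C.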

Salmonella typhimurium [8] = experiment: Antibacterial activity against Salmonella typhimurium ATCC14028 assessed as reduction in bacterial growth upto 64 uM incubated for 24 hrs by SpectraMax microplate reader analysis; format: functional, organism-based; settings: Salmonella enterica subsp. enterica serovar Typhimurium
Outline: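 Overnight LB culture inoculated at 5×10^5 CFU/mL final into CAMHB or into DMEM with 10% FBS. Exposed to a range of concentrations at 37°C; growth followed by absorbance at 600 nm at set times over 24 h.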

HT-29 = experiment: Cytotoxicity against human HT-29 cells assessed as reduction in cell viability incubated for 24 hrs in presence of gentamicin by MTT assay; format: functional; outline: as §1
THP-1 [9] = experiment: Cytotoxicity against monocytic human THP-1 cells assessed as reduction in cell viability incubated for 24 hrs in presence of gentamicin by MTT assay; format: functional; outline: as §1
Salmonella typhimurium [10] = experiment: Antibacterial activity against Salmonella typhimurium ATCC14028 infected in mouse RAW264.7 cells assessed as reduction in intracellular bacterial growth incubated for 24 hrs in presence of gentamicin by CFU assay; format: functional, organism-based, Salmonella enterica subsp. enterica serovar Typhimurium; settings: Salmonella enterica, ATCC14028, RAW264.7, 24 h
Outline: (§2)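 RAW264.7 cells in DMEM + 10% FBS, seeded at 3×10^5 per well for 20 h. Bacteria were grown in LB for 16–18 h, subcultured 1:100 for 2 h, and brought to OD600 0.6 in PBS. After 1 h infection, cells got 100 µg/mL gentamicin for 1 h, then compound for 24 h with 20 µg/mL gentamicin.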

Salmonella typhimurium [11] = experiment: Antibacterial activity against Salmonella typhimurium ATCC14028 infected in human HT-29 cells assessed as reduction in intracellular bacterial growth incubated for 24 hrs in presence of gentamicin by CFU assay; format: functional, organism-based, Salmonella enterica subsp. enterica serovar Typhimurium; settings: Salmonella enterica, ATCC14028, HT-29, 24 h
Outline: (§3)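 Host cells: HCT-116 and HT-29 in McCoy's 5A + 10% FBS; INT-407 and J774.1 in DMEM + 10% FBS. Bacteria were LB-grown, subcultured 2 h, and set to OD600 0.6. After 1 h infection, cells got 100 µg/mL gentamicin for 1 h, then compound for 24 h with 20 µg/mL gentamicin. Lysis was 0.1% Triton X-100, then plating and overnight colony counts; EC50 calculated.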

HCT-116 = experiment: Cytotoxicity against human HCT-116 cells assessed as reduction in cell viability incubated for 24 hrs in presence of gentamicin by MTT assay; format: functional; outline: as §1
[12] = Cytotoxicity against mouse RAW264.7 cells assessed as reduction in cell viability incubated for 24 hrs by CMFDA and DAPI staining based high-content screening method; format: toxicity
Yersinia enterocolitica = experiment: Antibacterial activity against Yersinia enterocolitica infected in mouse RAW264.7 cells assessed as reduction in intracellular bacterial growth incubated for 24 hrs in presence of gentamicin by CFU assay; format: functional, organism-based; settings: RAW264.7, 24 h
Outline: (§4)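 Clinical isolate grown overnight (16-18 h) in BHI at 37°C with shaking, subcultured 1:100 for 2 h, pelleted, resuspended in PBS to OD600 0.6. RAW264.7 infected for 1 h, then 100 µg/mL gentamicin 1 h, then compound in medium with 20 µg/mL gentamicin for 24 h. Cells lysed in 0.1% Triton X-100, lysates serially diluted and plated, colonies counted after overnight growth; EC50 calculated.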

THP-1 [13] = experiment: Cytotoxicity against macrophage-like human THP-1 cells assessed as reduction in cell viability incubated for 24 hrs in presence of gentamicin by MTT assay; format: functional
Outline: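 THP-1 differentiated to macrophages with 100 ng/mL PMA for 72 h, then seeded at 10^5 cells/mL and grown 20 h. Compound added for 24 h; 0.5 mg/mL MTT for 1 h, formazan dissolved in DMSO, absorbance at 570 nm; CC50 calculated.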

Listeria monocytogenes = experiment: Antibacterial activity against Listeria monocytogenes infected in mouse RAW264.7 cells assessed as reduction in intracellular bacterial growth incubated for 24 hrs in presence of gentamicin by CFU assay; format: functional, organism-based; settings: RAW264.7, 24 h; outline: as §4
J774.1 = experiment: Cytotoxicity against mouse J774.1 cells assessed as reduction in cell viability incubated for 24 hrs in presence of gentamicin by MTT assay; format: functional; outline: as §1
Salmonella typhimurium [14] = experiment: Antibacterial activity against Salmonella typhimurium ATCC14028 infected in macrophage-like human THP-1 cells assessed as reduction in intracellular bacterial growth incubated for 24 hrs in presence of gentamicin by CFU assay; format: functional, organism-based, Salmonella enterica subsp. enterica serovar Typhimurium; settings: Salmonella enterica, ATCC14028, THP-1, 24 h
Outline: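 THP-1 cells in RPMI 1640 + 10% FBS, differentiated with 100 ng/mL PMA for 72 h. Cells were infected 1 h with LB-grown bacteria adjusted to OD600 0.6, given 100 µg/mL gentamicin for 1 h, then compound for 24 h in 20 µg/mL gentamicin.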

Salmonella typhimurium [15] = experiment: Antibacterial activity against Salmonella typhimurium ATCC14028 infected in human Intestine 407 cells assessed as reduction in intracellular bacterial growth incubated for 24 hrs in presence of gentamicin by CFU assay; format: functional, organism-based, Salmonella enterica subsp. enterica serovar Typhimurium; settings: Salmonella enterica, ATCC14028, Intestine 407, 24 h; outline: as §3
Salmonella typhimurium [16] = experiment: Antibacterial activity against ACSSuT-resistant Salmonella typhimurium NL10 infected in mouse RAW264.7 cells assessed as reduction in intracellular bacterial growth incubated for 24 hrs in presence of gentamicin by CFU assay; format: functional, organism-based, Salmonella enterica subsp. enterica serovar Typhimurium; settings: Salmonella enterica, NL10, RAW264.7, 24 h; outline: as §2
Salmonella typhimurium [17] = experiment: Antibacterial activity against Salmonella typhimurium ATCC14028 infected in mouse J774.1 cells assessed as reduction in intracellular bacterial growth incubated for 24 hrs in presence of gentamicin by CFU assay; format: functional, organism-based, Salmonella enterica subsp. enterica serovar Typhimurium; settings: Salmonella enterica, ATCC14028, J774.1, 24 h; outline: as §3
Salmonella typhimurium [18] = experiment: Antibacterial activity against Salmonella typhimurium ATCC14028 infected in human HCT-116 cells assessed as reduction in intracellular bacterial growth incubated for 24 hrs in presence of gentamicin by CFU assay; format: functional, organism-based, Salmonella enterica subsp. enterica serovar Typhimurium; settings: Salmonella enterica, ATCC14028, HCT-116, 24 h; outline: as §3
Salmonella Typhi = experiment: Antibacterial activity against Salmonella Typhi Ty2 infected in mouse RAW264.7 cells assessed as reduction in intracellular bacterial growth incubated for 24 hrs in presence of gentamicin by CFU assay; settings: Salmonella enterica, Ty2, RAW264.7, 24 h
RAW264.7 = experiment: Cytotoxicity against mouse RAW264.7 cells assessed as reduction in cell viability at 60 uM incubated for 24 hrs by MTT assay; format: toxicity, cell-based; settings: raw264.7, 24 h

CN1CCN(C2=Nc3ccccc3Oc3ccc(Cl)cc32)CC1 [LOXAPINE]
EC50 (Salmonella typhimurium [1]): 5.77 µM
selectivity ratio [2]: 19.1
CC50 at 24 h [3]: 110 µM

CN(C)CCNC1=Nc2cccnc2Nc2ccc(Cl)cc21
EC50 (Salmonella typhimurium [1]): 6.09 µM
selectivity ratio [2]: 26.1
CC50 at 24 h [3]: 159 µM

Clc1ccc2c(c1)C(NCCCN1CCCC1)=Nc1cccnc1N2
EC50 (Salmonella typhimurium [1]): 4.24 µM
selectivity ratio [2]: 23.8
CC50 at 24 h [3]: 101 µM

Clc1ccc2c(c1)C(NCCN1CCNCC1)=Nc1cccnc1N2
EC50 (Salmonella typhimurium [1]): 8.82 µM
selectivity ratio [2]: 13.9
CC50 at 24 h [3]: 123 µM

O=C(O)c1cn(C2CC2)c2cc(N3CCNCC3)c(F)cc2c1=O [CIPROFLOXACIN]
EC50 (Salmonella typhimurium [1]): 0.06 µM

c1ccc2c(c1)N=C(NCCCN1CCCC1)c1ccccc1N2
EC50 (Salmonella typhimurium [4]): 1020 nM
CC50 [5]: > 180 µM
EC50 (Salmonella typhimurium [6]): 1270 nM
Activity [7]: inactive
Activity (Salmonella typhimurium [8]): inactive
CC50 (HT-29): > 180 µM
CC50 (THP-1 [9]): 153 µM
EC50 (Salmonella typhimurium [10]): 380 nM
EC50 (Salmonella typhimurium [11]): 5.97 µM
EC50 (Salmonella typhimurium [1]): 0.4 µM
CC50 (HCT-116): > 180 µM
CC50 at 24 h [12]: 92.5 µM
selectivity ratio [2]: 272
EC50 (Yersinia enterocolitica): 930 nM
CC50 (THP-1 [13]): 134 µM
EC50 (Listeria monocytogenes): 600 nM
CC50 (J774.1): 86.8 µM
EC50 (Salmonella typhimurium [14]): 520 nM
EC50 (Salmonella typhimurium [15]): 2490 nM
EC50 (Salmonella typhimurium [16]): 2280 nM
EC50 (Salmonella typhimurium [17]): 420 nM
EC50 (Salmonella typhimurium [18]): 2850 nM
CC50 at 24 h [3]: 109 µM
EC50 (Salmonella Typhi): 550 nM
Activity (RAW264.7): Non-Toxic

Cc1cc2c(s1)Nc1ccccc1N=C2NCCN1CCNCC1
EC50 (Salmonella typhimurium [1]): 4.17 µM
selectivity ratio [2]: 24.6
CC50 at 24 h [3]: 103 µM

Clc1ccc2c(c1)C(NCCN1CCCCC1)=Nc1cccnc1N2
EC50 (Salmonella typhimurium [1]): 5.67 µM
selectivity ratio [2]: 10.9
CC50 at 24 h [3]: 61.9 µM

c1ccc2c(c1)N=C(NCCN1CCNCC1)c1ccccc1N2
EC50 (Salmonella typhimurium [1]): > 30 µM
CC50 at 24 h [3]: 128 µM

Cc1cc2c(s1)Nc1ccccc1N=C2NCCN(C)C
EC50 (Salmonella typhimurium [1]): 1.48 µM
selectivity ratio [2]: 85.3
CC50 at 24 h [3]: 126 µM

Cc1cc2c(s1)Nc1ccccc1N=C2N1CCN(C)CC1 [OLANZAPINE]
EC50 (Salmonella typhimurium [1]): 5.4 µM
selectivity ratio [2]: 36.7
CC50 at 24 h [3]: 198 µM

Cc1cc2c(s1)Nc1ccccc1N=C2NCCN1CCCCC1
EC50 (Salmonella typhimurium [1]): 2.36 µM
selectivity ratio [2]: 16.5
CC50 at 24 h [3]: 38.9 µM

Cc1cc2c(s1)Nc1ccccc1N=C2NCCCN1CCCC1
EC50 (Salmonella typhimurium [1]): 1.14 µM
selectivity ratio [2]: 67.3
CC50 at 24 h [3]: 76.8 µM

c1ccc2c(c1)N=C(NCCN1CCCCC1)c1ccccc1N2
EC50 (Salmonella typhimurium [1]): 3.7 µM
selectivity ratio [2]: 29.8
CC50 at 24 h [3]: 110 µM

Clc1ccc2c(c1)C(NCCN1CCNCC1)=Nc1ccccc1O2
EC50 (Salmonella typhimurium [1]): 0.3 µM
selectivity ratio [2]: 75
CC50 at 24 h [3]: 22.5 µM

CN(C)CCNC1=Nc2ccccc2Nc2ccccc21
EC50 (Salmonella typhimurium [1]): 15.2 µM
selectivity ratio [2]: 19.7
CC50 at 24 h [3]: 299 µM
